From ChEMBL document CHEMBL1143825, “Evolution of resistant M414T mutants among hepatitis C virus replicon cells treated with polymerase inhibitor A-782759” (Antimicrob Agents Chemother, 2007) come the findings set out here.

The test system of assay [1] is Hepatitis C virus. Put plainly: Increase in NS5B M414T mutant levels in HCV 1b-N replicon cells at 70 nM after 2 days relative to baseline. Type of assay: functional, Hepacivirus hominis, genotype 1b strain N. The gist of the method: (§1)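 1b-N replicon cells, 2 × 10⁴ per well, were exposed to inhibitor for up to 4 days, PBS-washed, and total RNA extracted. RNA was reverse transcribed at 50°C for 50 min, then NS5B was amplified by first-round PCR for 25 cycles. Allele-specific SYBR green real-time PCR used M414-wild-type or T-specific antisense primers. %M414T = 100 × M414T/(M414T + wild-type copies), mean of three experiments.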
Background: In antiviral work, replicon cells carry a viral genome segment that copies itself.

In assay [2] the test system is Hepatitis C virus. Put plainly: Inhibition of RNA copy numbers in HCV 1b-N replicon cells with NS5B M414T mutant at 10 times EC50 after 4 days. Type of assay: functional, Hepacivirus hominis, genotype 1b strain N. More on the design: scale not given: the % may be the effect or the level left. An outline of the steps:
(§2)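 1b-N replicon cells treated with compound for 4 days, with a no-compound control. Total RNA was extracted and HCV RNA copy number quantified by TaqMan real-time RT-PCR, normalised per 1 pg total RNA.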

For assay [3], the system named is Hepatitis C virus. Put plainly: Increase in NS5B M414T mutant levels in HCV 1b-N replicon cells at 7000 nM after 3 days relative to baseline. Format: functional, Hepacivirus hominis, genotype 1b strain N. An outline of the steps:
as §1

Assay [4] relates to Hepatitis C virus. Put plainly: Increase in NS5B M414T mutant levels in HCV 1b-N replicon cells at 7000 nM after 2 days relative to baseline. Format: functional, Hepacivirus hominis, genotype 1b strain N. An outline of the steps:
as §1

In assay [5] the test system is Hepatitis C virus. Put plainly: Increase in NS5B M414T mutant levels in HCV 1b-N replicon cells at 70 nM after 3 days relative to baseline. Format: functional, Hepacivirus hominis, genotype 1b strain N. An outline of the steps:
as §1

For assay [6], the system named is Hepatitis C virus. Put plainly: Decrease in NS5B M414T mutant in HCV 1b-N replicon cells treated with 70 nM assessed as mutant level after drug withdrawal on day 4 and measured at day 18 and 28. Format: functional, Hepacivirus hominis, genotype 1b strain N. Set-up: scale not given: the % may be the effect or the level left. An outline of the steps: (§3)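 Replicon cells, 2 × 10⁵ per 10-cm dish, received inhibitor for 4 days, then drug was removed and culture continued to day 28, splitting 1:10 at 90% confluence. Cells were trypsinised and PBS-washed before RNA extraction. %M414T was measured by RT, first-round PCR, then allele-specific SYBR green real-time PCR as 100 × M414T/(M414T + wild-type copies), mean of three experiments.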

Assay [7] concerns Hepatitis C virus. Put plainly: Increase in NS5B M414T mutant levels in HCV 1b-N replicon cells at 700 nM after 4 days relative to baseline. Type of assay: functional, Hepacivirus hominis, genotype 1b strain N. The gist of the method:
as §1

The subject of assay [8] is Hepatitis C virus. Put plainly: Decrease in NS5B M414T mutant in HCV 1b-N replicon cells treated with 70 nM assessed as mutant level after drug withdrawal on day 4 and measured at day 10. Type of assay: functional, Hepacivirus hominis, genotype 1b strain N. More on the design: scale not given: the % may be the effect or the level left. An outline of the steps: as §3

Assay [9] concerns Hepatitis C virus. Put plainly: Decrease in NS5B M414T mutant in HCV 1b-N replicon cells treated with 700 nM assessed as mutant level after drug withdrawal on day 4 and measured at day 10. Type of assay: functional, Hepacivirus hominis, genotype 1b strain N. Set-up: scale not given: the % may be the effect or the level left. An outline of the steps: as §3
Assay [10] deals with Hepatitis C virus. Put plainly: Antiviral activity against HCV 1b-N. Type of assay: functional, organism-based, Hepacivirus hominis. The note with it: genotype 1b strain N. An outline of the steps: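 1b-N subgenomic replicon cells, grown in DMEM with 10% FBS, blasticidin and G418, seeded at 4,000 cells/well with eight serial compound dilutions. Replicon RNA copy number was quantified by TaqMan real-time RT-PCR, and EC50 was taken as the concentration giving 50% inhibition of copy number.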

Assay [11] relates to Hepatitis C virus. Put plainly: Increase in NS5B M414T mutant levels in HCV 1b-N replicon cells at 70 nM after 4 days relative to baseline. Type of assay: functional, Hepacivirus hominis, genotype 1b strain N. The gist of the method: as §1
Assay [12] deals with Hepatitis C virus. Put plainly: Decrease in NS5B M414T mutant in HCV 1b-N replicon cells treated with 7000 nM assessed as mutant level after drug withdrawal on day 4 and measured upto day 28. Format: functional, organism-based. The note with it: Hepacivirus hominis; genotype 1b strain N. An outline of the steps: as §3
For assay [13], the system named is Hepatitis C virus. Put plainly: Decrease in NS5B M414T mutant in HCV 1b-N replicon cells treated with 700 nM assessed as mutant level after drug withdrawal on day 4 and measured upto day 28. Type of assay: functional, organism-based. The note with it: Hepacivirus hominis; genotype 1b strain N. The gist of the method: as §3
The test system of assay [14] is Hepatitis C virus. Put plainly: Inhibition of RNA copy numbers in HCV 1b-N replicon cells with NS5B M414T mutant at 100 times EC50 after 4 days. Type of assay: functional, Hepacivirus hominis, genotype 1b strain N. More on the design: scale not given: the % may be the effect or the level left. The gist of the method: as §2
Assay [15] has as its system Hepatitis C virus. Put plainly: Increase in NS5B M414T mutant levels in HCV 1b-N replicon cells at 700 nM after 3 days relative to baseline. Format: functional, Hepacivirus hominis, genotype 1b strain N. An outline of the steps: as §1
The test system of assay [16] is Hepatitis C virus. Put plainly: Increase in NS5B M414T mutant levels in HCV 1b-N replicon cells at 7000 nM after 4 days relative to baseline. Format: functional, Hepacivirus hominis, genotype 1b strain N. An outline of the steps:
as §1

For assay [17], the system named is Hepatitis C virus. Put plainly: Inhibition of RNA copy numbers in HCV 1b-N replicon cells with NS5B M414T mutant at EC50 after 4 days. Format: functional, Hepacivirus hominis, genotype 1b strain N. More on the design: scale not given: the % may be the effect or the level left. The gist of the method:
as §2

In assay [18] the test system is Hepatitis C virus. Put plainly: Increase in NS5B M414T mutant levels in HCV 1b-N replicon cells at 700 nM after 2 days relative to baseline. Format: functional, Hepacivirus hominis, genotype 1b strain N. The gist of the method:
as §1

Structures are written as SMILES. Active and inactive are the calls of the source. The rule behind the calls is not given here.

As to `NC(=O)COc1ccc2c(c1)S(=O)(=O)N=C(c1c(O)c3ccccc3n(NC3CCC3)c1=O)N2`, the Activity in the assay with Hepatitis C virus [1] worked out at 0.8%; with Hepatitis C virus [2] it was 93%; in the assay with Hepatitis C virus [3] it was 56%; in the assay on Hepatitis C virus [4], 12.6%; in the assay on Hepatitis C virus [5], 2.5%; in the assay with Hepatitis C virus [6], 0.3%. The Activity with Hepatitis C virus [7] was found to be 26%; in the assay on Hepatitis C virus [8], 0.9%; in the assay on Hepatitis C virus [9], 4%; in the assay on Hepatitis C virus [11], 2.5%; with Hepatitis C virus [14] it was 99%; in the assay on Hepatitis C virus [15] it was 28%. Further, the Activity is 60% in the assay with Hepatitis C virus [16], 58% in the assay on Hepatitis C virus [17] and 4% in the assay with Hepatitis C virus [18]. A half-maximal response in the assay on Hepatitis C virus [10] (EC50) required 0.07 µM. Besides, the result with Hepatitis C virus [12] and in the assay on Hepatitis C virus [13] was inactive.

As for `COc1ccc2c(O[C@@H]3C[C@H]4C(=O)N[C@]5(C(=O)O)C[C@H]5/C=C\CCCCC[C@H](NC(=O)OC5CCCC5)C(=O)N4C3)cc(-c3csc(NC(C)C)n3)nc2c1` [CILUPREVIR], the results for the Activity with Hepatitis C virus [2], with Hepatitis C virus [14] and in the assay on Hepatitis C virus [17] were 99%, 99% and 37%, respectively. Besides, the EC50 in the assay on Hepatitis C virus [10] was found to be 0.004 µM.

Usually EC50 stands for the concentration needed to bring the measured effect to its halfway point.
